Measured values: ChEMBL document CHEMBL2331233, “Rational design, efficient syntheses and biological evaluation of N,N'-symmetrically bis-substituted butylimidazole analogs as a new class of potent Angiotensin II receptor blockers” (Eur J Med Chem, 2013)

Legend:
[1] = Antagonist activity at Angiotensin 2 type-1 receptor in Wistar rat uterus assessed as suppression of ANG2-induced contraction
[2] = target: T1, Type-1 angiotensin II receptor (Homo sapiens, UniProt P30556); experiment: Displacement of [125I-Sar1-Ile8]-ANG2 from human Angiotensin 2 type-1 receptor expressed in HEK293 cells after 1 hr by gamma counting analysis; format: cell-based
T1 sequence (P30556 whole entry): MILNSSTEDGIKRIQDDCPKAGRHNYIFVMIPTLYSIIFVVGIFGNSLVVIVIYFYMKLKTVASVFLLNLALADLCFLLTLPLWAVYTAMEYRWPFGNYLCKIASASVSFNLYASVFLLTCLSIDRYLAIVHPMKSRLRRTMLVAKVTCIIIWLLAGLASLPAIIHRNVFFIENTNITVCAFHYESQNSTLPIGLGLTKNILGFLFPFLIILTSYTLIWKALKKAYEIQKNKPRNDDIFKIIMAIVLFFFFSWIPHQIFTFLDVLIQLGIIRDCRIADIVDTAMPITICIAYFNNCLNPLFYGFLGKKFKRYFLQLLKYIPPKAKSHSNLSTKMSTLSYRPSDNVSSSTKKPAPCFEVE
How it was run: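 Membranes from HEK 293 cells stably transfected with human AT1 receptor (Geneticin 700 µg/mL selection) incubated in buffer B (50 mM Tris–HCl, 1 mM EDTA, 10 mM MgCl2, 0.2% BSA, bacitracin, aprotinin, pH 7.4) with 100,000–120,000 cpm radioligand and increasing analog concentrations, 1 h, 24 °C; GF/C filtration. Nonspecific binding with 1000 nM [Sar1-Ile8]ANGII. One-site nonlinear fit gives -log IC50; 2–4 experiments.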

Compound	pA2 [1]	IC50 [2] [nM]
CCCCc1c(Cl)[n+](Cc2ccc(-c3ccccc3-c3nn[nH]n3)cc2)cn1Cc1ccc(-c2ccccc2-c2nn[nH]n2)cc1		832
CCCCc1c(Br)[n+](Cc2ccc(-c3ccccc3-c3nn[nH]n3)cc2)cn1Cc1ccc(-c2ccccc2-c2nn[nH]n2)cc1		708
CCCCc1c(Cl)[n+](Cc2ccc(-c3ccccc3-c3nn[nH]n3)cc2)c(CO)n1Cc1ccc(-c2ccccc2-c2nn[nH]n2)cc1		6460
CCCCc1n(Cc2ccc(-c3ccccc3-c3nn[nH]n3)cc2)cc[n+]1Cc1ccc(-c2ccccc2-c2nn[nH]n2)cc1		1700
CCCCc1n(Cc2ccc(-c3ccccc3-c3nn[nH]n3)cc2)c(CO)c(Cl)[n+]1Cc1ccc(-c2ccccc2-c2nn[nH]n2)cc1		417
CCCCc1c[n+](Cc2ccc(-c3ccccc3C(=O)O)cc2)cn1Cc1ccc(-c2ccccc2C(=O)O)cc1		331
CCCCc1c[n+](Cc2ccc(-c3ccccc3C(=O)O)cc2)c(CO)n1Cc1ccc(-c2ccccc2C(=O)O)cc1		501

Molecules with a lower IC50 [2], results first:

pA2 [1]	IC50 [2] [nM]	Compound
8.58	4.27	CCCCc1c[n+](Cc2ccc(-c3ccccc3-c3nn[nH]n3)cc2)c(CO)n1Cc1ccc(-c2ccccc2-c2nn[nH]n2)cc1.[Br-]
7.13	42.7	CCCCc1c(Br)[n+](Cc2ccc(-c3ccccc3-c3nn[nH]n3)cc2)c(CO)n1Cc1ccc(-c2ccccc2-c2nn[nH]n2)cc1.[Br-]
	0.347	CCCCc1c[n+](Cc2ccc(-c3ccccc3-c3nn[nH]n3)cc2)cn1Cc1ccc(-c2ccccc2-c2nn[nH]n2)cc1
	0.912	CCCCc1c[n+](Cc2ccc(-c3ccccc3-c3nn[n-]n3)cc2)cn1Cc1ccc(-c2ccccc2-c2nn[nH]n2)cc1
8.45	2.88	CCCCc1c[n+](Cc2ccc(-c3ccccc3-c3nn[n-]n3)cc2)cn1Cc1ccc(-c2ccccc2-c2nn[n-]n2)cc1.[Br-].[Na+].[Na+]
